Screening results deposited in PubChem BioAssay by several laboratories.
T cell modulator = T cell immune modulation candidate. 2C CD8+ T cell-vesicle binding, flow cytometry; hits give low values. response (vesicle binding), % at 7 µM. actives 0.068% (n = 330,000). AID 2052;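 active = response, share of CD8 T cells binding vesicles, and their 90th percentile fluorescence all below set limits, cut at about 80% in these data, passing the limit was not always enough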;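 also: values below 100% mean blocked vesicle binding to the CD8+ T cells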
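Test system: purified 2C TCR transgenic mouse naive CD8+ T cells. Probe or stimulus: QL9-peptide-loaded Drosophila micro-vesicles bearing Ld, ICAM-1 and B7-1. Incubation: binding step 1.5 h, 37 °C, antibody labelling 20 min, ice. Measured by: flow cytometry of vesicle-bound cells.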
Rce1 inhib = yeast Ras-converting enzyme inhibition. yeast membranes, quenched prenylated peptide cleavage fluorescence. calls only. actives 0.27% (n = 290,000);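 active = fall in fluorescence gain of 50% or more versus controls, with final raw signal at or below 3038400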;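 also: plate controls were neutral control wells for no effect and wells lacking membranes for full effect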
Target sequence (Q03530 whole entry, looked up): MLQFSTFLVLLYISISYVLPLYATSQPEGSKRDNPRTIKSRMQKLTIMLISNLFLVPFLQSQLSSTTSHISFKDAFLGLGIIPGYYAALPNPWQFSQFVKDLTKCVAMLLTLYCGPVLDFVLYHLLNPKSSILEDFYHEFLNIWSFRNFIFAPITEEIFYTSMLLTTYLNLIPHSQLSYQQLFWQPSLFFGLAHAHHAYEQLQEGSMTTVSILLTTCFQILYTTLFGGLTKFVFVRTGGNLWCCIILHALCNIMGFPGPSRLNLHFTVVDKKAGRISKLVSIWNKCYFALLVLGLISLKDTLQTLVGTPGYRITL
PolyA inhibitor = inhibitors of polyadenylation in S. cerevisiae; S. cerevisiae SKY197-pL101 polyadenylation reporter, beta-gal luminescence; efflux-impaired pdr1/pdr3 knockout yeast; score 100 = 6 SD above DMSO; activity score, % at 12 µM; actives 0.02% (n = 300,000); AID 1875;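 active = lowest replicate activity score at least 50, where 100 means six control SD above control mean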;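 also: yeast exposed to compound for 9 h at 30 °C; higher score means more reporter readthrough which indicates perturbed polyadenylation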
aDG glyco act = increases alpha dystroglycan glycosylation | AID 624168 | Pro5-aDG cells, alpha-DG glycosylation AlphaScreen (IIH6); 0% Pro5, 100% B10-LARGE cell signal | activation, % at 10 µM | actives 0.22% (n = 360,000);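 active = activation of at least 8% versus controls, or a plate z-score of at least 8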;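 also: Pro5 are CHO cells carrying HIG-tagged alpha-DG that lacks glycosylation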
aDG glyco conf = confirmation of alpha dystroglycan glycosylation activators | shares compounds with aDG glyco act | Pro5-aDG cells, alpha-DG glycosylation, IIH6 AlphaLISA; scaled to LARGE-overexpressing B10 cells as 100% | activation, % at 10 µM (by protocol) | actives 17% (n = 600);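 active = activation of at least 7% in one or more replicates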;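 also: cells exposed to compound for two days before detection; 0% = DMSO-treated Pro5 cells and 100% = DMSO-treated B10-LARGE cells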
* hit, by the source's call; i = inactive; ? = inconclusive; . = no result shown. Rows were chosen to be rich in hits. Some 0.51% of all compounds tested hit in one or more screens of this group.

SMILES | T cell modulator | Rce1 inhib | PolyA inhibitor | aDG glyco act | aDG glyco conf
NNc1nnc2c3cc(F)ccc3n(Cc3ccccc3)c2n1 | 258 | i | -9 | 5.1* | 0
CCc1ccccc1NC(=O)COC(=O)c1c(C)nsc1NC | 200 | . | . | 4.0* | 0
C=C1CC[C@H](O)C/C1=C/C=C1\CCC[C@]2(C)[C@@H]([C@H](C)/C=C/[C@H](C)C(C)C)CC[C@@H]12 | 693 | . | . | 0 | .
Cc1c(Br)c([N+](=O)[O-])nn1CC(=O)N1CCCc2ccccc21 | 241 | i | 6 | 4.4* | -1
CCOC(=O)c1ccc(NC(=O)COc2ccccc2CNCCc2ccccc2)cc1 | 378 | i | -9 | 5.8* | 3
CCOC(=O)c1ccc(NC(=O)COc2ccc(CNCCO)cc2OCC)cc1 | 264 | i | -4 | 1 | .
CCOC1=C2CN(S(=O)(=O)c3ccc(C)cc3)[C@H](c3ccccc3)C[C@@H]2N(S(=O)(=O)c2ccc(C)cc2)[C@H](c2ccccc2)C1 | . | . | . | 6.8* | -1
S=C(NCCC1=CCCCC1)Nc1ccc(Cl)cc1 | 289 | i | 3 | 5.9* | 0
COc1cn(-c2ccccc2)nc1C(=O)Nc1ccc(C)cc1 | 324 | i | -6 | 0 | .
Cc1cc(=O)[nH]c(NNC(=O)c2ccc(Cl)cc2)n1 | . | . | . | 0 | .
CC(C)(C)c1ccc(-n2ncc3c2CCCC3NC(=O)C2(C(N)=O)CC2)cc1 (centres undefined) | 356 | i | ? | 9.6* | 2
CN1CCc2c(sc(NC(=O)c3ccc(C(=O)c4ccccc4)cc3)c2C(N)=O)C1 | 348 | i | 20 | 12* | 2
CCOC(=O)c1cc(-c2ccc(F)cc2)n(CCC(=O)NC2CCN(Cc3ccccc3)CC2)c1C | 216 | i | 6 | 8.4* | 3.5*
O=C(/C=C/c1ccccc1Cl)Nc1ccccc1 | 205 | i | 15 | 0 | .
Brc1ccc2ncnc(NCc3ccccc3)c2c1 | 489 | i | 16 | 8.2* | 3.4*
c1cncc(-c2nnc(-c3cccnc3)nn2)c1 | 259 | i | 6 | 13* | 7.6*
COc1ccc(N2CCN(Cc3nc(N)nc(Nc4ccccc4OC)n3)CC2)cc1 | 293 | i | -27 | 12* | 1
CCOC(=O)c1cnc(SCC(=O)Nc2cc(OC)ccc2OC)nc1N | 159 | i | -2 | 6.7* | 0
O=C(O)CC(NC(=O)c1ccncc1)c1ccccc1 (centres undefined) | 464 | i | 6 | 0 | .
Cc1ccc(S(=O)(=O)N2CCN(C(=O)c3ccc(N4CCCCC4)c([N+](=O)[O-])c3)CC2)cc1 | 0 | i | -8 | 0 | .
c1ccc(CNc2nc(-c3ccccc3)nc3ccccc23)cc1 | 148 | i | -20 | 0 | .
COc1ccc(-c2cc(C3CCN(c4ccc(C(C)=O)cc4[N+](=O)[O-])CC3)[nH]n2)cc1 | 300 | i | -3 | 10* | 4
CC(C)C[C@H]1COCCS(=O)(=O)N1Cc1ccccc1F | 535 | i | 8 | 6.1* | 0
CC(=O)Nc1nc(COc2ccccc2)cs1 | 453 | i | 3 | 0 | .
OCCNCc1cc(Br)ccc1OCc1ccc(F)cc1 | 157 | i | 0 | 1 | .
SMILES | T cell modulator | Rce1 inhib | PolyA inhibitor | aDG glyco act | aDG glyco conf
NC(=S)NN=C(c1ccc(Br)cc1)C1CC1 | . | . | . | 5.7* | 1
COc1ccc(-n2sc3c(c2=S)-c2cc(OC)ccc2NC3(C)C)cc1 | 220 | i | -14 | -1 | .
Cc1cccc(/C=C2/Sc3ccc(C(=O)NCCN4CCCC4)cc3NC2=O)c1 | 176 | i | -12 | 8.2* | 7.8*
CCCCOC(=O)C1=C(C)NC(=O)NC1c1ccccc1 (centres undefined) | 156 | i | 17 | 0 | .
OCC[C@H]1C[C@@H](O)[C@H](O)[C@@]2(CCCCO2)O1 | . | i | 1 | 0 | .
COc1cc2c(cc1OC)C(C)N(C(=O)c1cccs1)CC2 (centres undefined) | 231 | i | -24 | 0 | .
C/C(=N/Nc1nc(C)cc(C)n1)c1ccc(Br)cc1 | 393 | i | 22 | 2.2* | 2
COC(=O)c1cccc(NC(=O)CN2C(=O)c3ccccc3C2=O)c1 | 285 | i | 9 | 1.3* | 1
COc1ccc(C(C(=O)Nc2ccc(F)cc2)N2CCN(CC(=O)N3CCCC3)CC2)cc1 (centres undefined) | . | . | . | 8.6* | 0
COc1ccc(S(=O)(=O)NC2CCSc3ccccc32)cc1OC (centres undefined) | 358 | i | 0 | 0 | .
Cn1nc(CC(=O)Nc2ccc3c(c2)OCCO3)c2ccccc2c1=O | 210 | i | 5 | 6 | .
Cc1c(NC(=O)COC(=O)c2ncc(Cl)c(Cl)c2Cl)c(=O)n(-c2ccccc2)n1C | 352 | i | -7 | 0 | .
COc1ccccc1C(=O)NCC[N+](C)(C)C | . | . | . | 0 | .
CCc1c(C)nc(SCC(=O)NNC(=O)Cc2ccc(OC)cc2)[nH]c1=O | 591 | i | 22 | 0 | .
O=C1c2ccccc2NC(c2ccc(Br)s2)N1O (centres undefined) | 119 | i | 8 | . | .
O=C(NCc1cccnc1)c1ccc(-c2cc3ccccc3oc2=O)cc1 | 603 | i | 3 | 5.6* | 0
O=C(CSc1cccs1)Nc1ccc(Cl)cc1 | 324 | i | 20 | 3.1* | -1
Cc1cccc2cc(C#N)c(SCC(=O)Nc3ccccc3N3CCOCC3)nc12 | 0 | i | -7 | 4.9* | -1
Cc1sc(NC(=O)Cc2ccc3c(c2)OCO3)nc1-c1ccc2c(c1)CCN2C(=O)c1ccc(F)cc1 | 792 | i | -10 | 0 | .
CCN(CCCNC(=O)C1CCN(S(=O)(=O)c2cccc3nonc23)CC1)Cc1ccccc1 | 300 | i | -5 | 8.3* | 0
Cc1cccc(N2CCN(C(=O)c3ccc(S(=O)(=O)N(C)c4ccccc4)cc3)CC2)c1C | 714 | . | . | 0 | .
COC(=O)CN1C(=O)[C@H]2[C@@H](c3ccc(C)o3)N3C(=O)CN(CC4CC4)C(=O)[C@@]3(C)[C@H]2C1=O | 355 | i | -11 | 0 | .
c1ccc(-c2nc3c4ccccc4ccn3c2CC2CCCCC2)cc1 | . | . | . | 4 | .
CCN(CC)CCCN(C(=O)c1ccccc1F)c1nc(-c2ccc(OC)cc2)cs1 | 150 | i | 0 | 4.0* | 2
CC(C)CCNC(=O)c1nn(Cc2ccccc2)c(=O)c2ccccc12 | 383 | . | 2 | 0 | .
SMILES | T cell modulator | Rce1 inhib | PolyA inhibitor | aDG glyco act | aDG glyco conf
COc1cc(-c2ccc(NC(=O)CN3CCC(C)CC3)c(OC)c2)ccc1NC(=O)CN1CCC(C)CC1 | . | i | 6 | 18* | 4.0*
O=C(Nc1ccc(N2CCCCCC2)cc1)c1cccc(S(=O)(=O)N2CCOCC2)c1 | 917 | . | . | 2.8* | 1
C[n+]1c(-c2ccccc2)sc([S-])c1-c1ccccc1 | 120 | i | 4 | 0 | .
CCC(c1nnnn1Cc1cccs1)N1CCN(c2nc3ccccc3s2)CC1 (centres undefined) | 189 | i | 9 | 12* | 3.4*
COC(=O)c1ccc(NC(=O)NC2CCCCC2)cc1 | 168 | i | 6 | 0 | .
COc1ccc(C(CC(=O)NC(C)c2ccc(-c3ccccc3)cc2)NC(C)=O)cc1 (centres undefined) | 474 | i | -9 | 0 | .
